Measured values: ChEMBL document CHEMBL4513216, “Probing the Open Global Health Chemical Diversity Library for Multistage-Active Starting Points for Next-Generation Antimalarials” (ACS Infect Dis, 2020)

Experiment: Toxicity liver stage against HepG2, at 10uM
Type: cell-based
Parameters: test concentration 10 uM, cell line HepG2-A16-CD81EGFP
Conditions: human, HepG2-A16-CD81EGFP cells; read-out: INHIBITION
Outline: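 Uninfected HepG2-A16-CD81EGFP cells, 3 × 10^3 per well, 1536-well, plated on prespotted compound at 10 μM final, parasite-free screening media added to match infected plates; puromycin 10 μM positive, DMSO 0.5% negative; run in parallel with 48 h PbLuc assay at 37 °C, 5% CO2; viability by CellTiter-Glo luminescence, normalized to controls.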

CCNC(=O)N1C[C@@H]2OCC(=O)N(CC3CCCCC3)[C@@H]2C1
cytotoxicity at 10 µM: -4.04%

O=C(COc1coc(CN2CCCC2)cc1=O)Nc1cc(Cl)ccc1Cl
cytotoxicity at 10 µM: -1.71%

CCn1nccc1C(=O)Nc1nc(C)c(C(C)=O)s1
cytotoxicity at 10 µM: 1.28%

CCOC(=O)CCC(=O)N1CC(c2nc(Cc3ccccc3)no2)C1
cytotoxicity at 10 µM: -2.42%

O=C(Cc1ccccc1Cl)Nc1cc(N2CCCC2)ncn1
cytotoxicity at 10 µM: -2.46%

CC(=O)N1CCN(c2cc(-n3cccc3)ncn2)CC1
cytotoxicity at 10 µM: -2%

O=C1CCC2(CCCN(C(=O)c3cccs3)C2)N1 (centres undefined)
cytotoxicity at 10 µM: 6.88%

CN(C)CCN1C(=O)CCC12CCN(C(=O)CC1CC1)CC2
cytotoxicity at 10 µM: 3.35%

O=C(NCCN1CCOCC1)c1cc2c(s1)CCN2Cc1cccnc1
cytotoxicity at 10 µM: -7.98%

CC(C)NC(=O)N1CCCn2cnc(CN3CCCC3=O)c2C1
cytotoxicity at 10 µM: 17.4%

COc1ccc(F)cc1S(=O)(=O)NCC(c1cccn1C)N(C)C (centres undefined)
cytotoxicity at 10 µM: -20.7%

O=C(c1cc(-c2ccco2)cs1)N1CCCC1
cytotoxicity at 10 µM: 11%

CN1CCC(CCc2ccnc(Nc3cnccn3)c2)CC1
cytotoxicity at 10 µM: -12.6%

Cc1ncc(CN2CCc3nc4cc(C(C)(C)C)nn4c(O)c3C2)n1C
cytotoxicity at 10 µM: 8.62%

COc1ccccc1CC(=O)N1CC[C@H](O)[C@]2(CCCO2)C1
cytotoxicity at 10 µM: -6.75%

Cc1cnn(CCNCc2nccn2Cc2ccccc2)c1
cytotoxicity at 10 µM: 5.91%

CN(C(=O)OC(C)(C)C)C1CCN(C(=O)c2ccc(Cl)o2)C1 (centres undefined)
cytotoxicity at 10 µM: -42.5%

Cc1cc(C)nc(NC2CCc3nc(C)nn3C2)n1 (centres undefined)
cytotoxicity at 10 µM: 14.3%

CN(C)C(=O)CCNC(=O)Nc1sc2ccccc2c1Cl
cytotoxicity at 10 µM: 6.14%

CC(CNC(=O)NCc1ccco1)N1CCc2sccc2C1 (centres undefined)
cytotoxicity at 10 µM: -11.5%

CNC(=O)N(C)CC1(c2ccc(Br)cc2)CC1
cytotoxicity at 10 µM: -9.6%

O=C1CCN(C(=O)NCCCc2ccc(Cl)cc2Cl)CCN1
cytotoxicity at 10 µM: -2.37%

CCOc1ccnc(N2CCCN(c3nc(CC)ns3)CC2)n1
cytotoxicity at 10 µM: 1.19%

CCCc1nc(C)c(C(=O)NCc2ccc(C)n2C)s1
cytotoxicity at 10 µM: 16.5%

CC(C)C(C(=O)NC1CCOCC1)n1cnc2cc(F)c(F)cc21 (centres undefined)
cytotoxicity at 10 µM: -2.75%

COCCn1cc(C(=O)N2CCCC2c2ccncc2)c2ccccc21 (centres undefined)
cytotoxicity at 10 µM: 10.7%

CCNC(=O)CN1CCOC(c2ccccc2C(F)(F)F)C1 (centres undefined)
cytotoxicity at 10 µM: 3.09%

Cn1nnnc1SC1CCCN(c2cccc(F)c2)C1=O (centres undefined)
cytotoxicity at 10 µM: 3.85%

CCc1nc(CCNC(=O)Nc2cccc(C(=O)NC)c2C)cs1
cytotoxicity at 10 µM: -11.2%

Cc1cc(NC2CCc3nc(C)nn3C2)n2ncnc2n1 (centres undefined)
cytotoxicity at 10 µM: -6.29%

CS(=O)(=O)NC1CCN(c2cccc(F)c2C#N)CC1
cytotoxicity at 10 µM: -3.6%

Cc1n[nH]c(C)c1NC(=O)Nc1cccnc1N1CCCC1
cytotoxicity at 10 µM: -14%

N#CC(NC(=O)CS(=O)(=O)C1CCCC1)c1ccc(F)cc1F (centres undefined)
cytotoxicity at 10 µM: 3.56%

CC(C)(C)CC(=O)NCC(=O)Nc1ccn(Cc2ccncc2)n1
cytotoxicity at 10 µM: 13.2%

COCCN(Cc1ccccc1)Cc1csc(-c2ncccn2)n1
cytotoxicity at 10 µM: 3.78%

Cc1nc2n(n1)CCN(S(=O)(=O)c1ccc(OC(F)(F)F)cc1)C2
cytotoxicity at 10 µM: -5.86%

Cc1c(F)cccc1S(=O)(=O)NCC(C)(C)CC(C)O (centres undefined)
cytotoxicity at 10 µM: -8.29%

CC(C)COCCCNC(=O)NC(C)c1ccc(-n2cncn2)cc1 (centres undefined)
cytotoxicity at 10 µM: 2.42%

Cc1cccc(CN(Cc2ccccn2)S(=O)(=O)N(C)C(C)C)c1
cytotoxicity at 10 µM: -5.02%

CCn1c(C2CCCN2Cc2noc(C(C)(C)C)n2)nc2ccccc21 (centres undefined)
cytotoxicity at 10 µM: 3.18%

Cc1nnc(-c2cccc(C#N)c2)n1C1CCN(C(C)C)C1=O (centres undefined)
cytotoxicity at 10 µM: -2.4%

COCCCNC(=O)CN(C)C(=O)CN(C)c1ccc(C#N)cn1
cytotoxicity at 10 µM: -6.08%

CCS(=O)(=O)N1C[C@H]2CN(CC3CC3)C(=O)[C@H]2C1
cytotoxicity at 10 µM: 0.797%

O=C(CCc1nc(-c2ccccc2)no1)N[C@H]1COC[C@@H]1N1CCCC1
cytotoxicity at 10 µM: -1.83%

COCc1cc(N2CCOCC2)n2nccc2n1
cytotoxicity at 10 µM: -1.98%

CC(=O)c1cnc(NCCc2csc(-c3cnccn3)n2)nc1C
cytotoxicity at 10 µM: 6.09%

Cc1cnc(C)c(N2CC[C@H](N3CCOCC3)[C@H](CCCO)C2)n1
cytotoxicity at 10 µM: 6.12%

Cn1ncc(N2CCC(CNC(=O)[C@@H](N)c3ccccc3)CC2)cc1=O
cytotoxicity at 10 µM: 4.18%

Cc1c(C(C)N)cnn1-c1ccccn1 (centres undefined)
cytotoxicity at 10 µM: -3.86%

c1csc(CN(Cc2ccsc2)CC2CCCO2)n1 (centres undefined)
cytotoxicity at 10 µM: -1.32%

CCn1c(C)nnc1SCCNC(=O)c1sc(C(C)C)nc1C
cytotoxicity at 10 µM: -1.27%

COCCN(C)CCN1CC2(CCN(C3CCCNC3)CC2)OC1=O (centres undefined)
cytotoxicity at 10 µM: 2.28%

O=C(CCn1cnnc1)N1CCCC(c2ncc[nH]2)C1 (centres undefined)
cytotoxicity at 10 µM: -9.01%

O=S(=O)(Cc1ccccc1F)NCCN1CCOCC1
cytotoxicity at 10 µM: 24.8%

COC(=O)C1CCN(C(=O)c2ccc(C)c(NS(C)(=O)=O)c2)CC1
cytotoxicity at 10 µM: 3.98%

Cc1nc(C)n(C2CCCN(C(=O)CCCc3ccccn3)C2)n1 (centres undefined)
cytotoxicity at 10 µM: -0.586%

CN(Cc1ccncc1)C(=O)[C@H]1CSCN1C(=O)OC(C)(C)C
cytotoxicity at 10 µM: -9.65%

CC(=O)N1CCC(C(=O)NCc2cc[nH]n2)(c2ccccc2)CC1
cytotoxicity at 10 µM: -0.037%

CC(=O)N(Cc1noc(C2CC2)n1)C1CCN(CC(=O)NC2CC2)C1 (centres undefined)
cytotoxicity at 10 µM: -3.67%

COc1ccc(Cl)cc1NCC(=O)NCc1cccnc1OC
cytotoxicity at 10 µM: -10.3%

CCNC(=O)NC(=O)CNC(C)(C)c1ccc2c(c1)OCO2
cytotoxicity at 10 µM: -8.58%

CCN1CC(C(=O)NCc2ccnc(-n3cccn3)c2)CC1=O (centres undefined)
cytotoxicity at 10 µM: -9.3%

CCc1nc(CC(=O)N2CCn3c(CC)nnc3C2)cs1
cytotoxicity at 10 µM: -11.4%

CCN(CC1CCCO1)C(=O)Nc1cc(C)ccc1S(C)(=O)=O (centres undefined)
cytotoxicity at 10 µM: -12.5%

CCC(O)CN1CCN(C(=O)c2cccc(CC#N)c2)CC1 (centres undefined)
cytotoxicity at 10 µM: -11.6%

CCc1nnc(CN2CCN(CC(O)c3ccccc3)CC2)o1 (centres undefined)
cytotoxicity at 10 µM: -12.3%

CC(C)c1noc(CCC(=O)NC2CCS(=O)(=O)C2)n1 (centres undefined)
cytotoxicity at 10 µM: -15.6%

Cc1cnn(CC2CN(Cc3noc(C4CC4)n3)CCO2)c1 (centres undefined)
cytotoxicity at 10 µM: -11.4%

c1cnn(CC2CN(Cc3nc(C4CC4)no3)CCO2)c1 (centres undefined)
cytotoxicity at 10 µM: -27.6%

CC(C(=O)NCc1ccc(N2CCCCCC2)nc1)S(C)(=O)=O (centres undefined)
cytotoxicity at 10 µM: -11.9%

CSCc1ccc(CNC2CCCN(c3ccc(C)nn3)C2)o1 (centres undefined)
cytotoxicity at 10 µM: -13.2%

COc1ccc(C(=O)N2CCC(Nc3cccnn3)CC2)cn1
cytotoxicity at 10 µM: 4.07%

Cc1cc(CN(C)C(=O)NC2CCN(S(C)(=O)=O)CC2)no1
cytotoxicity at 10 µM: 3.25%

Nc1cccnc1N1CCCCCC1
cytotoxicity at 10 µM: 4.45%

COc1ccc(CN2CCC(c3cc(O)nc(C)n3)C2)c(OC)c1 (centres undefined)
cytotoxicity at 10 µM: -5.77%

Cc1nc2sccn2c1CN(CCCN(C)C)Cc1ccccn1
cytotoxicity at 10 µM: 3.38%

O=C(C1CCCO1)N1CCCn2c(nnc2Cn2ccnc2)C1 (centres undefined)
cytotoxicity at 10 µM: 15.7%

Cc1ccc(-c2cnc3n2CCN(C)C32CCN(CC3CC3)CC2)cc1
cytotoxicity at 10 µM: 11%

CC(C)N1CCC2(CCCN(c3nccc(C(F)(F)F)n3)C2)CC1
cytotoxicity at 10 µM: 10.9%

O=C(O)c1c(-c2ccncc2)ncc2c1CCN(C1CCOC1)C2 (centres undefined)
cytotoxicity at 10 µM: 15%

CC(C)c1nn(C)c(N(C)C)c1CNC1CCOc2c(F)cccc21 (centres undefined)
cytotoxicity at 10 µM: -1.99%

CC(C)n1nc(Cn2cccn2)c2c1CN(C1CCOC1)C2 (centres undefined)
cytotoxicity at 10 µM: 6.95%

O=C1NC2(CCN(Cc3cccnc3)CC2)CC1c1cccnc1 (centres undefined)
cytotoxicity at 10 µM: 3.14%

CCCN1C[C@@H]2CC[C@H]1CN(c1nnc(C(C)C)s1)C2
cytotoxicity at 10 µM: -11.4%
